# Test results taken from ChEMBL document CHEMBL1151908, “Towards calixarene-based prodrugs: Drug release and antibacterial behaviour of a water-soluble nalidixic acid/calix[4]arene ester adduct” (Bioorg Med Chem Lett, 2009).
# Activity calls are given as the source filed them. No cut-off for these calls is given here.
# Key:
# Staphylococcus aureus [1] = assay: Antibacterial activity against Staphylococcus aureus ATCC 29213 at < 256 ug/mL after 18 to 24 hrs by CA-SFM and NCCLS-based broth microdilution method; type: functional, organism-based
# Staphylococcus aureus [2] = assay: Antibacterial activity against Staphylococcus aureus ATCC 25923 at < 256 ug/mL after 18 to 24 hrs by CA-SFM and NCCLS-based broth microdilution method; type: functional, organism-based
# Pseudomonas aeruginosa [3] = assay: Antibacterial activity against Pseudomonas aeruginosa ATCC 27853 at < 256 ug/mL after 18 to 24 hrs by CA-SFM and NCCLS-based broth microdilution method; type: functional, organism-based
# Enterococcus faecalis [4] = assay: Antibacterial activity against Enterococcus faecalis ATCC 29212 at < 256 ug/mL after 18 to 24 hrs by CA-SFM and NCCLS-based broth microdilution method; type: functional, organism-based
# Escherichia coli [5] = assay: Antibacterial activity against Escherichia coli ATCC 25922 at < 256 ug/mL after 18 to 24 hrs by CA-SFM and NCCLS-based broth microdilution method; type: functional, organism-based
# Pseudomonas aeruginosa [6] = assay: Antibacterial activity against Pseudomonas aeruginosa ATCC 27853 after 18 to 24 hrs by CA-SFM and NCCLS-based broth microdilution method; type: functional
# Method in brief: (§1)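 MIC determined in liquid phase by broth microdilution in U-bottom 96-well plates. Bacteria were grown in Mueller-Hinton broth or agar, and isolate purity was checked at each test by colony morphology and Gram stain. The final inoculum was 1×10^5 CFU/mL, with a series of drug concentrations added. Plates were incubated 18–24 h at 35 °C, and growth was read by absorbance at 540 nm. MIC is expressed in µmol/L and µg/mL.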
# Enterococcus faecalis [7] = assay: Antibacterial activity against Enterococcus faecalis ATCC 29212 after 18 to 24 hrs by CA-SFM and NCCLS-based broth microdilution method; type: functional; method in brief: as §1
# Escherichia coli [8] = assay: Antibacterial activity against Escherichia coli ATCC 25922 after 18 to 24 hrs by CA-SFM and NCCLS-based broth microdilution method; type: functional; method in brief: as §1
# Staphylococcus aureus [9] = assay: Antibacterial activity against Staphylococcus aureus ATCC 29213 after 18 to 24 hrs by CA-SFM and NCCLS-based broth microdilution method; type: functional; method in brief: as §1
# Staphylococcus aureus [10] = assay: Antibacterial activity against Staphylococcus aureus ATCC 25923 after 18 to 24 hrs by CA-SFM and NCCLS-based broth microdilution method; type: functional; method in brief: as §1
MIC (Pseudomonas aeruginosa [6]),MIC (Enterococcus faecalis [7]),MIC (Escherichia coli [8]),MIC (Staphylococcus aureus [9]),MIC (Staphylococcus aureus [10]),SMILES,Activity (Staphylococcus aureus [1]),Activity (Staphylococcus aureus [2]),Activity (Pseudomonas aeruginosa [3]),Activity (Enterococcus faecalis [4]),Activity (Escherichia coli [5])
,,,,,O=C([O-])C(F)(F)F.[Na+],inactive,inactive,inactive,inactive,inactive
220 µM,> 220 µM,110 µM,220 µM,220 µM,NCCc1cc2c(O)c(c1)Cc1cc(CCN)cc(c1O)Cc1cc(CCN)cc(c1OCCCO)Cc1cc(CCN)cc(c1O)C2,,,,,
100 µM,100 µM,25 µM,50 µM,50 µM,CCn1cc(C(=O)OCCCOc2c3cc(CCN)cc2Cc2cc(CCN)cc(c2O)Cc2cc(CCN)cc(c2O)Cc2cc(CCN)cc(c2O)C3)c(=O)c2ccc(C)nc21,,,,,

SMILES,MIC (Pseudomonas aeruginosa [6]),MIC (Enterococcus faecalis [7]),MIC (Escherichia coli [8]),MIC (Staphylococcus aureus [9]),MIC (Staphylococcus aureus [10]),Activity (Staphylococcus aureus [1]),Activity (Staphylococcus aureus [2]),Activity (Pseudomonas aeruginosa [3]),Activity (Enterococcus faecalis [4]),Activity (Escherichia coli [5])
CCn1cc(C(=O)O)c(=O)c2ccc(C)nc21 [NALIDIXIC ACID],200 µM,200 µM,100 µM,200 µM,200 µM,,,,,
